In ChEMBL document CHEMBL6177920, “Natural product-inspired [3 + 2] cycloaddition-based spirooxindoles as dual anticancer agents: synthesis, characterization, and biological evaluation by in vitro and in silico methods” (RSC Med Chem, 2025):
Calls of active or inactive are those of the source. The rule behind the calls is not given here.

Columns and labels:
HCT-15 [1] = experiment: Induction of cell cycle arrest in human HCT-15 cells assessed as accumulation of cells at G2/M phase at 200 uM (reference value: 12.25 %); assay type: functional; settings: time 48 hrs
HCT-15 [2] = experiment: Induction of apoptosis in human HCT-15 cells assessed as decrease in caspase 3 activity; assay type: functional, cell-based
Method in brief: (§1)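 Cells seeded 5 × 10^5/2 mL and incubated overnight at 37 °C. Treated 24 h at 37 °C with 62.5–1000 µM (MDA-MB-468) or 62.5–2000 µM (HCT 15), then a further 24 h incubation step. Trypsinized, fixed in cold 70% ethanol 30 min at −20 °C, PBS-washed, stained 30 min in the dark at room temperature with anti-caspase-3/7 antibody. FACS on FL1 gave % caspase-3 cells; mean ± SD of triplicates.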

HCT-15 [3] = experiment: Induction of apoptosis in human HCT-15 cells assessed as cell death by measuring red signals by acridine orange/EtBr staining based analysis; assay type: functional; settings: read-out: LD50 (the source's name)
Method in brief: (§2)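 Cells seeded 0.3 × 10^6/well and grown about 36 h. Exposed 48 h to 250, 500 and 1000 µM (MDA-MB-468) or 500, 1000 and 2000 µM (HCT 15); 0.5% DMSO control. Trypsinized, stained 5 min with EtBr (100 µM) plus acridine orange (100 µM). Fluorescence microscopy counted green live versus orange dead cells, reported as % dead cells.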

HCT-15 [4] = experiment: Induction of cell cycle arrest in human HCT-15 cells assessed as decrease in cells at S phase at 50 to 200 uM; assay type: functional, cell-based; settings: dose 50-200 µM
Method in brief: (§3)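 MDA-MB-468 or HCT 15 cells were seeded at 2 × 10^5 per 2 mL well in 6-well plates and exposed for 48 h to 50, 100 or 200 µM, with DMSO as control. Cells were trypsinized, spun 300×g for 5 min at 25 °C and fixed in cold 70% ethanol (30 min, ice). RNase A (100 µM, 4 h) was added, then PI (stock 50 µM, 10 min, RT). Phase distribution (sub-G0/G1, G0/G1, S, G2/M) was read by flow cytometry.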

MDA-MB-468 [5] = experiment: Induction of cell cycle arrest in human MDA-MB-468 cells assessed as decrease in cells at G0/G1 phase at 100 to 200 uM; assay type: functional, cell-based; settings: dose 100-200 µM; method in brief: as §3
MDA-MB-468 [6] = experiment: Induction of apoptosis in human MDA-MB-468 cells assessed as cell death by measuring red signals by acridine orange/EtBr staining based analysis; assay type: functional; settings: read-out: LD50 (the source's name); method in brief: as §2
MDA-MB-468 [7] = experiment: Induction of apoptosis in human MDA-MB-468 cells assessed as increase in caspase 3 activity at 62.5 to 1000 uM; assay type: functional, cell-based; settings: dose 62.5-1000 µM
Method in brief: (§4)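 Cells were plated at 5 × 10^5 per 2 mL in 6-well plates and held overnight at 37 °C in CO2. They were then treated for 24 h at 37 °C, with MDA-MB-468 at 62.5–1000 µM and HCT 15 at 62.5–2000 µM. Cells were trypsinized, fixed 30 min at −20 °C in cold 70% ethanol, PBS-washed and labelled with anti-caspase-3/7 antibody (30 min, dark, RT). Flow cytometry (FL1) gave % caspase-3-expressing cells, triplicate, mean ± SD.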

HCT-15 [8] = experiment: Induction of apoptosis in human HCT-15 cells assessed as decrease in caspase 3 activity at 2000 uM; assay type: functional, cell-based; method in brief: as §4
MDA-MB-468 [9] = experiment: Antiproliferative activity against human MDA-MB-468 cells assessed as inhibition of cell proliferation incubated for 24 to 72 hrs by SRB assay; assay type: functional, cell-based
Method in brief: (§5)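 Cells seeded 1 × 10^4/well in DMEM + 10% FBS, incubated overnight at 37 °C, 5% CO2. Treated with serial dilutions, 62.5–1000 µM for MDA-MB-468 and 62.5–2000 µM for HCT 15, for 24, 48 and 72 h. DMSO 0.5% in the 2x working stock. Sulforhodamine-B read-out, % inhibition = (control − sample)/control × 100. Triplicate experiments, ≥4 replicates per concentration.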

MDA-MB-468 [10] = experiment: Induction of cell cycle arrest in human MDA-MB-468 cells assessed as decrease in cells at S phase at 50 to 200 uM; assay type: functional, cell-based; settings: dose 50-200 µM; method in brief: as §3
MDA-MB-468 [11] = experiment: Induction of cell cycle arrest in human MDA-MB-468 cells assessed as increase in cells at G0/G1 phase at 50 uM; assay type: functional, cell-based; method in brief: as §3
MDA-MB-468 [12] = experiment: Induction of cell cycle arrest in human MDA-MB-468 cells assessed as increase in cells at sub G0/G1 phase at 200 uM (reference value: 1.78 %); assay type: functional; method in brief: as §3
HCT-15 [13] = experiment: Antiproliferative activity against human HCT-15 cells assessed as inhibition of cell proliferation incubated for 24 to 72 hrs by SRB assay; assay type: functional, cell-based; method in brief: as §5
MDA-MB-468 [14] = experiment: Induction of apoptosis in human MDA-MB-468 cells assessed as increase in caspase 3 activity; assay type: functional, cell-based; method in brief: as §1
HCT-15 [15] = experiment: Induction of cell cycle arrest in human HCT-15 cells assessed as decrease in cells at G0/G1 phase at 50 to 200 uM; assay type: functional, cell-based; settings: dose 50-200 µM; method in brief: as §3
MDA-MB-468 [16] = experiment: Induction of cell cycle arrest in human MDA-MB-468 cells assessed as decrease in cells at G2/M phase at 50 to 200 uM; assay type: functional, cell-based; settings: dose 50-200 µM; method in brief: as §3
HCT-15 [17] = experiment: Induction of cell cycle arrest in human HCT-15 cells assessed as decrease in cells at S phase at 100 uM; assay type: functional, cell-based
Method in brief: (§6)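 HCT 15 cells at 2 × 10^5/2 mL/well treated 48 h with 50, 100 or 200 µM, with DMSO control. Trypsinized, centrifuged 300 × g for 5 min, fixed 30 min in cold 70% ethanol on ice. Treated with RNase A 4 h, then propidium iodide 10 min at room temperature. Flow cytometry gave % sub-G0/G1, G0/G1, S and G2/M.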

HCT-15 [18] = experiment: Induction of cell cycle arrest in human HCT-15 cells assessed as decrease in cells at G2/M phase at 100 uM; assay type: functional, cell-based; method in brief: as §6
HCT-15 [19] = experiment: Induction of cell cycle arrest in human HCT-15 cells assessed as decrease in cells at G0/G1 phase at 100 uM; assay type: functional, cell-based; method in brief: as §6
HCT-15 [20] = experiment: Induction of cell cycle arrest in human HCT-15 cells assessed as decrease in cells at sub G0/G1 phase at 100 uM; assay type: functional, cell-based; method in brief: as §6
HCT-15 [21] = experiment: Induction of cell cycle arrest in human HCT-15 cells assessed as reduction in S phase at 200 uM; assay type: functional, cell-based; method in brief: as §6
HCT-15 [22] = experiment: Induction of cell cycle arrest in human HCT-15 cells assessed as reduction in G0/G1 phase at 200 uM; assay type: functional, cell-based; method in brief: as §6
HCT-15 [23] = experiment: Induction of cell cycle arrest in human HCT-15 cells assessed as decrease in cells at G2/M phase at 200 uM; assay type: functional, cell-based; method in brief: as §6
MCF7 = experiment: Induction of cell cycle arrest in human MCF7 cells assessed as increase in cells at sub G0/G1 phase at 200 uM incubated for 48 hrs by flow cytometric analysis (reference value: 2.57 %); assay type: functional

CCOc1ccc([C@@H]2C3CSCN3[C@]3(C(=O)Nc4ccccc43)[C@H]2C(=O)c2ccc(C)cc2)cc1OC (stereo not given in full)
Activity (HCT-15 [1]): 43.5% | IC50 (HCT-15 [2]): 365 µM | CC50 (HCT-15 [3]): 312 µM | Activity (HCT-15 [4]): Active | Activity (MDA-MB-468 [5]): Active | CC50 (MDA-MB-468 [6]): 281 µM | Activity (MDA-MB-468 [7]): Active | Activity (HCT-15 [8]): inactive | IC50 (MDA-MB-468 [9]): 361 µM | Activity (MDA-MB-468 [10]): Active | Activity (MDA-MB-468 [11]): inactive | Activity (MDA-MB-468 [12]): 44.5% | IC50 (HCT-15 [13]): 274 µM | IC50 (MDA-MB-468 [14]): 407 µM | Activity (HCT-15 [15]): Active | Activity (MDA-MB-468 [16]): Active

O=c1[nH]cc(F)c(=O)[nH]1 [FLUOROURACIL]
Activity (HCT-15 [17]): Active | IC50 (HCT-15 [2]): 426 µM | CC50 (HCT-15 [3]): 426 µM | CC50 (MDA-MB-468 [6]): 495 µM | IC50 (MDA-MB-468 [9]): 551 µM | IC50 (HCT-15 [13]): 579 µM | IC50 (MDA-MB-468 [14]): 495 µM | Activity (HCT-15 [18]): Active | Activity (HCT-15 [19]): Active | Activity (HCT-15 [20]): inactive

C=C1CC[C@H](O)C/C1=C/C=C1\CCC[C@]2(C)[C@@H]([C@H](C)CCCC(C)C)CC[C@@H]12 [CHOLECALCIFEROL]
Activity (HCT-15 [21]): Active | Activity (HCT-15 [22]): Active | Activity (HCT-15 [23]): Active | Activity (MCF7): 46.66%
